Laboratory results reported in ChEMBL document CHEMBL1142492 (J Med Chem, 2008).

Columns and labels:
[1] = target: Angiotensin-converting enzyme (Oryctolagus cuniculus) (UniProt P12822); experiment: Inhibition of rabbit ACE at 3 uM
Procedure, shortened: (§1)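 Counter-screen binding/enzyme panel at single 3 μM, n=2; results as percent inhibition. Species per target as listed (rat NMDA, GABAA sites; human receptors, transporters; rabbit ACE).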

[2] = target: Cyclin-dependent kinase 11A (Homo sapiens) (UniProt Q9UQ88); experiment: Inhibition of CDC2L2 at 3 uM
[3] = target: Serine/threonine-protein kinase 32C (Homo sapiens) (UniProt Q86UX6); experiment: Inhibition of YANK3 at 3 uM
[4] = target: Cyclin-dependent kinase 16 (Homo sapiens) (UniProt Q00536); experiment: Inhibition of PCTK1 at 3 uM
[5] = target: Phosphatidylinositol 4-phosphate 3-kinase C2 domain-containing subunit beta (Homo sapiens) (UniProt O00750); experiment: Inhibition of PIK3C2B at 3 uM
[6] = target: Tyrosine-protein kinase TXK (Homo sapiens) (UniProt P42681); experiment: Inhibition of TXK at 3 uM
[7] = target: NUAK family SNF1-like kinase 1 (Homo sapiens) (UniProt O60285); experiment: Inhibition of ARK5 at 3 uM
[8] = target: Rho-associated protein kinase 2 (Homo sapiens, UniProt O75116); experiment: Inhibition of ROCK2 at 3 uM
in vivo = settings: Sprague-Dawley, rat, po, 2 mg/kg
[9] = target: Protein kinase C eta type (Homo sapiens) (UniProt P24723); experiment: Inhibition of PRKCH at 3 uM
[10] = test system: Proto-oncogene tyrosine-protein kinase receptor Ret (Homo sapiens), P07949 [V804L]; experiment: Inhibition of RET V804L mutant at 3 uM
[11] = target: Casein kinase I isoform gamma-3 (Homo sapiens) (UniProt Q9Y6M4); experiment: Inhibition of CSNK1G3 at 3 uM
[12] = target: Dual specificity mitogen-activated protein kinase kinase 4 (Homo sapiens) (UniProt P45985); experiment: Inhibition of MEK4 at 3 uM
[13] = target: Uncharacterized serine/threonine-protein kinase SBK3 (Homo sapiens) (UniProt P0C264); experiment: Inhibition of SgK110 at 3 uM
[14] = target: cAMP-dependent protein kinase catalytic subunit alpha (Homo sapiens) (UniProt P17612); experiment: Inhibition of PKAC-alpha at 3 uM
[15] = target: Mitogen-activated protein kinase kinase kinase 7 (TAK1) (Homo sapiens) (UniProt O43318); experiment: Inhibition of TAK1 at 3 uM
[16] = target: Mitogen-activated protein kinase 13 (Homo sapiens) (UniProt O15264); experiment: Inhibition of p38-delta at 3 uM
[17] = target: Casein kinase I isoform gamma-2 (Homo sapiens) (UniProt P78368); experiment: Inhibition of CSNK1G2 at 3 uM
[18] = target: Serine/threonine-protein kinase 32B (Homo sapiens) (UniProt Q9NY57); experiment: Inhibition of YANK2 at 3 uM
[19] = target: Serine/threonine-protein kinase 35 (Homo sapiens) (UniProt Q8TDR2); experiment: Inhibition of STK35 at 3 uM
[20] = target: Proto-oncogene tyrosine-protein kinase receptor Ret (Homo sapiens) (UniProt P07949); experiment: Inhibition of RET at 3 uM
[21] = target: Serine/threonine-protein kinase MARK2 (Homo sapiens) (UniProt Q7KZI7); experiment: Inhibition of MARK2 at 3 uM
[22] = test system: Serine/threonine-protein kinase B-raf (Homo sapiens), P15056 [V600E]; experiment: Inhibition of BRAF V600E mutant at 3 uM
[23] = target: Cyclin-dependent kinase 2 (Homo sapiens) (UniProt P24941); experiment: Inhibition of CDK2 at 3 uM
[24] = target: D(4) dopamine receptor (Homo sapiens) (UniProt P21917); experiment: Inhibition of human dopamine D4 receptor at 3 uM; procedure, shortened: as §1
[25] = target: LIM domain kinase 1 (Homo sapiens) (UniProt P53667); experiment: Inhibition of LIMK1 at 3 uM
[26] = target: Mitogen-activated protein kinase kinase kinase 12 (DLK) (Homo sapiens) (UniProt Q12852); experiment: Inhibition of DLK at 3 uM
[27] = target: Wee1-like protein kinase 2 (Homo sapiens) (UniProt P0C1S8); experiment: Inhibition of WEE2 at 3 uM
[28] = target: Receptor tyrosine-protein kinase erbB-4 (Homo sapiens) (UniProt Q15303); experiment: Inhibition of ERBB4 at 3 uM
Procedure, shortened: (§2)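 Single-concentration kinase panel scoring: each value is the percentage of enzyme activity remaining relative to a DMSO-only control. An activity statistically indistinct from DMSO control was scored "no hit".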

[29] = target: Insulin receptor (Homo sapiens) (UniProt P06213); experiment: Inhibition of INSR at 3 uM
[30] = target: RAF proto-oncogene serine/threonine-protein kinase (Homo sapiens) (UniProt P04049); experiment: Inhibition of RAF1 at 3 uM
[31] = target: High affinity nerve growth factor receptor (Homo sapiens) (UniProt P04629); experiment: Inhibition of TRKA at 3 uM
[32] = target: Vascular endothelial growth factor receptor 1 (Homo sapiens) (UniProt P17948); experiment: Inhibition of FLT1 at 3 uM; procedure, shortened: as §2
[33] = target: Epithelial discoidin domain-containing receptor 1 (Homo sapiens) (UniProt Q08345); experiment: Inhibition of DDR1 at 3 uM
[34] = target: Mitogen-activated protein kinase kinase kinase kinase 4 (Homo sapiens) (UniProt O95819); experiment: Inhibition of MAP4K4 at 3 uM
[35] = target: Endothelin receptor type B (Homo sapiens) (UniProt P24530); experiment: Inhibition of human endothelin ETB receptor at 3 uM; procedure, shortened: as §1
[36] = target: Alpha-2A adrenergic receptor (Homo sapiens) (UniProt P08913); experiment: Inhibition of human adrenergic alpha2A receptor at 3 uM
[37] = target: Serine/threonine-protein kinase RIO3 (Homo sapiens) (UniProt O14730); experiment: Inhibition of RIOK3 at 3 uM
[38] = target: Cyclin-dependent kinase 8 (Homo sapiens) (UniProt P49336); experiment: Inhibition of CDK8 at 3 uM
[39] = target: Mitogen-activated protein kinase kinase kinase kinase 2 (Homo sapiens) (UniProt Q12851); experiment: Inhibition of MAP4K2 at 3 uM
[40] = target: Calcium/calmodulin-dependent protein kinase kinase 2 (Homo sapiens) (UniProt Q96RR4); experiment: Inhibition of CAMKK2 at 3 uM
[41] = target: Dual specificity mitogen-activated protein kinase kinase 2 (Homo sapiens) (UniProt P36507); experiment: Inhibition of MEK2 at 3 uM
[42] = target: Dual specificity protein kinase CLK2 (Homo sapiens) (UniProt P49760); experiment: Inhibition of CLK2 at 3 uM
[43] = target: Serine/threonine-protein kinase Chk1 (Homo sapiens) (UniProt O14757); experiment: Inhibition of CHEK1 at 3 uM
[44] = target: RAC-alpha serine/threonine-protein kinase (Homo sapiens, UniProt P31749); experiment: Inhibition of AKT1 at 3 uM

Sequence of Rho-associated protein kinase 2 (O75116 whole entry, looked up): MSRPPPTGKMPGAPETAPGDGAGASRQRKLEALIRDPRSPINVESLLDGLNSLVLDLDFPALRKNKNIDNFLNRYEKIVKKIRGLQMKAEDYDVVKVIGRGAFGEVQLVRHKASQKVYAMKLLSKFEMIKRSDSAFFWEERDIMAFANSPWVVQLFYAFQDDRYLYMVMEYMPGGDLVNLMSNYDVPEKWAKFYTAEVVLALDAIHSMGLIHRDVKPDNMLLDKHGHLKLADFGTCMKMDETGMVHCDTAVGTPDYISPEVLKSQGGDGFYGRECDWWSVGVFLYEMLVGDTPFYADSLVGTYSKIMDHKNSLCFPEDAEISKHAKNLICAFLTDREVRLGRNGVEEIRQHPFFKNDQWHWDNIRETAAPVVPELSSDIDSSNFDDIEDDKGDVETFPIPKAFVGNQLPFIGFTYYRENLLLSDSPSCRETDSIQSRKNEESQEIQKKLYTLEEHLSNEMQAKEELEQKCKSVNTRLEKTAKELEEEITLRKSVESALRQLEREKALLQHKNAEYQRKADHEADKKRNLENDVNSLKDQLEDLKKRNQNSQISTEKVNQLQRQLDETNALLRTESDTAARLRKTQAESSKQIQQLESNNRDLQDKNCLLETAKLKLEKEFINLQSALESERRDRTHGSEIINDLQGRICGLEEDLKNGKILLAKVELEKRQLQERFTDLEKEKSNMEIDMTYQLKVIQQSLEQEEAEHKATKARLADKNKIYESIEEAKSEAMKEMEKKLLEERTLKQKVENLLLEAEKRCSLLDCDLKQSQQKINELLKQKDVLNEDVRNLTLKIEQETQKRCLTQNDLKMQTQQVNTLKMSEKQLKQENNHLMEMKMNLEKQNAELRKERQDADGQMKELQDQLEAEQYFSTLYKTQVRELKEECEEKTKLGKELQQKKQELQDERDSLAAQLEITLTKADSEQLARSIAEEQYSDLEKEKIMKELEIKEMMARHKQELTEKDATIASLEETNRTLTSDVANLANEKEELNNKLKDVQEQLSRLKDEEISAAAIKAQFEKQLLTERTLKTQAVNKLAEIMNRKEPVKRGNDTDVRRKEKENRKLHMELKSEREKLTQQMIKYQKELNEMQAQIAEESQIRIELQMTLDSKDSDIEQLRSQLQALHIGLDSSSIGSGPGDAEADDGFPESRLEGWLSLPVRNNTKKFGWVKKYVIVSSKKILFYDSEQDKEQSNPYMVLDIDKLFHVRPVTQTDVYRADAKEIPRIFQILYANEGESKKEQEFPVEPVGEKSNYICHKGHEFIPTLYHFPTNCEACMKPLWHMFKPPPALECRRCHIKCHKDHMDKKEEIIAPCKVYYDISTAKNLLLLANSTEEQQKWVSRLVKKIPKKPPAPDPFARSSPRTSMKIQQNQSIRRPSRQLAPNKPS
Sequence of Dual specificity protein kinase CLK2 (Homo sapiens) (P49760 whole entry, looked up): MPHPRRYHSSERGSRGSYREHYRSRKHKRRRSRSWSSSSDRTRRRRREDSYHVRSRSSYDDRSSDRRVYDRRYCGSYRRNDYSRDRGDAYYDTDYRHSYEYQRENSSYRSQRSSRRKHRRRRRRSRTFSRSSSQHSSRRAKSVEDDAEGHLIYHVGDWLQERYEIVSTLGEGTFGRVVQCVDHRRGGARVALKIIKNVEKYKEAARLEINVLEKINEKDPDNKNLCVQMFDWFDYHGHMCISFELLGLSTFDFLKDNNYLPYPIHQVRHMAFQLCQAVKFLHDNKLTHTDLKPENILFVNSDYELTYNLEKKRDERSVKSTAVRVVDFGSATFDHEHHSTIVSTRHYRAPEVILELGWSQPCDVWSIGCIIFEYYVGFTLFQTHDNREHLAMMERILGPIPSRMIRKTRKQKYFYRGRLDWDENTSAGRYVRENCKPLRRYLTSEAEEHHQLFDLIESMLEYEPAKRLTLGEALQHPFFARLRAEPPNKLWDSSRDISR
Sequence of Dual specificity mitogen-activated protein kinase kinase 2 (Homo sapiens) (P36507 whole entry): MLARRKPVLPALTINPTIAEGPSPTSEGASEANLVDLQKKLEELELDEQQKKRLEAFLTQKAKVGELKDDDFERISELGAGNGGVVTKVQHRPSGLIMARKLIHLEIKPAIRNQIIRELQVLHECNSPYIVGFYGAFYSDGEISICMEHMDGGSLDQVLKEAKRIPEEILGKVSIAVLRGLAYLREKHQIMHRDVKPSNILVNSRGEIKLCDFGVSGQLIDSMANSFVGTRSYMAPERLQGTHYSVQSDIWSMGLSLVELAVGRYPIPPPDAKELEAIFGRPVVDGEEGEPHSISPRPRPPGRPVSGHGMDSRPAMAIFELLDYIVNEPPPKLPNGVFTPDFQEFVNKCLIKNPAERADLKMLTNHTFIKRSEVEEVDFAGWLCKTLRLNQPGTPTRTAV
Sequence of Alpha-2A adrenergic receptor (Homo sapiens) (P08913 whole entry): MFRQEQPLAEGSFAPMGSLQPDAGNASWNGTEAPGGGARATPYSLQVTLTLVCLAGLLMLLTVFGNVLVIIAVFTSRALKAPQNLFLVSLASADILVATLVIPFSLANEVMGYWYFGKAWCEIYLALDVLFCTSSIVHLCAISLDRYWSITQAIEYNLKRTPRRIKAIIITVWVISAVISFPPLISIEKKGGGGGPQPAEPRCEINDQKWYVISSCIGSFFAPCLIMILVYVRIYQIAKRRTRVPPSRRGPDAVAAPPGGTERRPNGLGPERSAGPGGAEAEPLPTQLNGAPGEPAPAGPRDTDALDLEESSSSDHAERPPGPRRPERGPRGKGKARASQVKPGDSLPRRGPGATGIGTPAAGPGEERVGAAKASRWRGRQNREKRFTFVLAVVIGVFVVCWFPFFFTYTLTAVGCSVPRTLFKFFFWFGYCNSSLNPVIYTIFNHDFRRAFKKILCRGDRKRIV
Sequence of RAF proto-oncogene serine/threonine-protein kinase (Homo sapiens) (P04049 whole entry): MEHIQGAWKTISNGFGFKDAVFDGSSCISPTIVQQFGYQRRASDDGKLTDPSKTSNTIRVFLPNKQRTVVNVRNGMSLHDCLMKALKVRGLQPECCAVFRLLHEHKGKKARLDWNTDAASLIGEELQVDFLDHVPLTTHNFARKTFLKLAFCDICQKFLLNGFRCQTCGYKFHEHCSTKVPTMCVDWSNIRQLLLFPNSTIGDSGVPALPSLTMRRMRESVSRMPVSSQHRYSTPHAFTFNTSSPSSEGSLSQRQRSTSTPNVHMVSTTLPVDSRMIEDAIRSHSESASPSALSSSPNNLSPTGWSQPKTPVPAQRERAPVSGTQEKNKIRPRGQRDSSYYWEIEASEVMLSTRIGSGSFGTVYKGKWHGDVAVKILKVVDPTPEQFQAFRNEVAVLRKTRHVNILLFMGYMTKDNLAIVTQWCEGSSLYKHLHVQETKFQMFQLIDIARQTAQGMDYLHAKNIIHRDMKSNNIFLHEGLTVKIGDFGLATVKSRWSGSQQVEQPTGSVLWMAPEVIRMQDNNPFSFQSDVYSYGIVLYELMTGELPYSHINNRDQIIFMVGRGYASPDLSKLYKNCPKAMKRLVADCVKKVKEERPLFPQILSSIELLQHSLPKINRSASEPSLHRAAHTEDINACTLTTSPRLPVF
Sequence of Mitogen-activated protein kinase kinase kinase kinase 4 (Homo sapiens) (O95819 2-1239 limits assumed): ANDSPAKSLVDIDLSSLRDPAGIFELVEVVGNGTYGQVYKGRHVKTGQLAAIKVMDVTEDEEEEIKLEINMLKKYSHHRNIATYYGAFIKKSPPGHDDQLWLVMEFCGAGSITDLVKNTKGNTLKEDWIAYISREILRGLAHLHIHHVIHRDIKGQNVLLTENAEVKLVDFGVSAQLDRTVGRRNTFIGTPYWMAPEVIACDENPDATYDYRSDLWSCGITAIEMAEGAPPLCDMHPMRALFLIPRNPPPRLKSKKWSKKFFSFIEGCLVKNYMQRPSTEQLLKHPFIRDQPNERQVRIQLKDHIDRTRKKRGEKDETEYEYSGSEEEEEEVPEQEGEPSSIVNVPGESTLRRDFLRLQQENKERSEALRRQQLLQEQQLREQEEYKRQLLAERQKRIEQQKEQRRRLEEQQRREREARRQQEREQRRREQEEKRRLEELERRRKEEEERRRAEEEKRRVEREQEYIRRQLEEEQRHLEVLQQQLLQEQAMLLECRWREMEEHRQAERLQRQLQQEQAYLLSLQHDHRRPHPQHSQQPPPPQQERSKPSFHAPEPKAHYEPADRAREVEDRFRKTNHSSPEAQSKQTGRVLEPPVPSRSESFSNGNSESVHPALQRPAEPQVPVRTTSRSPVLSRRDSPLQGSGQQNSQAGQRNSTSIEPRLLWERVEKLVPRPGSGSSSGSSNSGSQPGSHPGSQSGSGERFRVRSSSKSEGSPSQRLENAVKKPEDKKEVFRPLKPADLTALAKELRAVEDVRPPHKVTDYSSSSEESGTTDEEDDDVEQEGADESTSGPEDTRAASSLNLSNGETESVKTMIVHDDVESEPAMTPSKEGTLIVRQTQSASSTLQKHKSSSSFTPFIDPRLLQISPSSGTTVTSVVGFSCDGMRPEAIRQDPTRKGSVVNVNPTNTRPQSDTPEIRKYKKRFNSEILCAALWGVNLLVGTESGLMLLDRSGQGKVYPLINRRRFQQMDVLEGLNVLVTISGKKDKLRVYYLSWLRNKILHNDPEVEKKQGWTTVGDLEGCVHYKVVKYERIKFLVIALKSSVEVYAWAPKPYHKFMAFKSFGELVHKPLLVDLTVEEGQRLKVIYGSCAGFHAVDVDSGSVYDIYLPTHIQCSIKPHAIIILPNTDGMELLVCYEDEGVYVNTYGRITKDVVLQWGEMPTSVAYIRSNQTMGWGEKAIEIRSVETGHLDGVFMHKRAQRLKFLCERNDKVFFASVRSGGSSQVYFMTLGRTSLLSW
Sequence of Uncharacterized serine/threonine-protein kinase SBK3 (Homo sapiens) (P0C264 whole entry): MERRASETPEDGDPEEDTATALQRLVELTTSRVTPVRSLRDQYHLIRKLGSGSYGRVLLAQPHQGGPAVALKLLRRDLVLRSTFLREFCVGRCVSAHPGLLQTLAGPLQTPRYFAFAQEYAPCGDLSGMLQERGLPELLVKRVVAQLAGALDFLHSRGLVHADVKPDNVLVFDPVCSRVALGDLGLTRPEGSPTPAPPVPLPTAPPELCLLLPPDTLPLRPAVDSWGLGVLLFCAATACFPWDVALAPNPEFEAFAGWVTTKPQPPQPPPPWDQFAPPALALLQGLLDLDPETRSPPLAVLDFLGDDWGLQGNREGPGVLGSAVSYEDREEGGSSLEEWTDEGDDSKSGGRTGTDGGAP

CN(C)CCOc1cc(-c2cn[nH]c2)ccc1NC(=O)C1COc2ccccc2O1 (stereo not given) [SR-3677] gave an inhibition [1] of 1%, an inhibition [2] of under 10% and an inhibition [3] of under 10%. It also gave an inhibition [4] of under 10%, an inhibition [5] of under 10% and an inhibition [6] of under 10%. For the same compound, the inhibition [7] was under 10%, the inhibition [8] was 99.6% and the Cmax (in vivo) was 50 nM. For the same compound, the inhibition [9] was under 10%, the inhibition [10] was under 10% and the inhibition [11] was under 10%. The inhibition [12] was under 10%, the inhibition [13] was under 10% and the inhibition [14] was under 10%. For the same compound, the inhibition [15] was under 10%, the inhibition [16] was under 10% and the inhibition [17] was under 10%. It also gave an inhibition [18] of under 10%, an inhibition [19] of under 10% and an inhibition [20] of under 10%. The inhibition [21] was under 10%, the inhibition [22] was under 10% and the inhibition [23] was under 10%. For the same compound, the inhibition [24] was -2%, the inhibition [25] was under 10% and the inhibition [26] was under 10%. It also gave an inhibition [27] of under 10%, an inhibition [28] of under 10% and an inhibition [29] of under 10%. For the same compound, the inhibition [30] was under 10%, the inhibition [31] was under 10% and the inhibition [32] was under 10%. For the same compound, the inhibition [33] was under 10%, the inhibition [34] was under 10% and the inhibition [35] was -1%. It also gave an inhibition [36] of 76%, an inhibition [37] of under 10% and an inhibition [38] of under 10%. For the same compound, the inhibition [39] was under 10%, the inhibition [40] was under 10% and the inhibition [41] was under 10%. It also gave an inhibition [42] of 70%, an inhibition [43] of under 10% and an inhibition [44] of under 10%.
